From ChEMBL document CHEMBL1156322, “Synthesis and biological evaluation of nitrogen-containing benzophenone analogues as TNF-alpha and IL-6 inhibitors with antioxidant activity” (Bioorg Med Chem Lett, 2010)
Activity calls are given as the source filed them. The calls are words filed in the database; no cut-off is given here.

Assays:
[1] = system: Radical scavenging activity; assay: Antioxidant activity assessed as DPPH free radical scavenging activity at 1 mM after 20 mins by spectrophotometry
[2] = system: Radical scavenging activity; assay: Antioxidant activity assessed as DPPH free radical scavenging activity at 1 uM after 10 mins by spectrophotometry; assay type: functional
THP-1 [3] = assay: Antiinflammatory activity in LPS-stimulated human THP1 cells assessed as inhibition of IL6 formation at 1 uM pretreated 30 mins before LPS challenge measured after 24 hrs by ELISA; assay type: functional; parameters: scale not given: the % may be the effect or the level left
Outline: (§1)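 PMA-differentiated human THP-1 cells in RPMI 1640 with 10% FBS, penicillin and streptomycin. Compound or vehicle (0.5% DMSO) was added for 30 min at 37 °C, then E. coli 0127:B8 LPS. Cells were incubated 24 h at 37 °C, 5% CO2. Supernatant TNF-α and IL-6 were measured by ELISA. Percent inhibition of release was calculated versus control.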

[4] = system: Radical scavenging activity; assay: Antioxidant activity assessed as DPPH free radical scavenging activity at 1 uM after 6 mins by spectrophotometry; assay type: functional
[5] = Cytotoxicity against LPS-stimulated human THP-1 cells at 10 uM after 24 hrs by CCK-8 assay; details: THP-1, 24 h
[6] = system: Radical scavenging activity; assay: Antioxidant activity assessed as DPPH free radical scavenging activity at 1 uM after 4 mins by spectrophotometry; assay type: functional
THP-1 [7] = assay: Antiinflammatory activity in LPS-stimulated human THP1 cells assessed as inhibition of TNFalpha formation at 10 uM pretreated 30 mins before LPS challenge measured after 24 hrs by ELISA; assay type: functional; parameters: scale not given: the % may be the effect or the level left
Outline: as §1

THP-1 [8] = assay: Antiinflammatory activity in LPS-stimulated human THP1 cells assessed as inhibition of IL6 formation at 10 uM pretreated 30 mins before LPS challenge measured after 24 hrs by ELISA; assay type: functional; parameters: scale not given: the % may be the effect or the level left
Outline: as §1

[9] = system: Radical scavenging activity; assay: Antioxidant activity assessed as DPPH free radical scavenging activity at 1 uM after 8 mins by spectrophotometry; assay type: functional
[10] = system: Radical scavenging activity; assay: Antioxidant activity assessed as DPPH free radical scavenging activity at 1 uM after 2 mins by spectrophotometry; assay type: functional
THP-1 [11] = assay: Antiinflammatory activity in LPS-stimulated human THP1 cells assessed as inhibition of TNFalpha formation at 1 uM pretreated 30 mins before LPS challenge measured after 24 hrs by ELISA; assay type: functional; parameters: scale not given: the % may be the effect or the level left
Outline: as §1

Structure (SMILES)	Activity [1]	Activity [2]	Activity (THP-1 [3])	Activity [4]	Activity [5]	Activity [6]	Activity (THP-1 [7])	Activity (THP-1 [8])	Activity [9]	Activity [10]	Activity (THP-1 [11])
COc1cc(OC)c(C(=O)c2ccccc2F)c(O)c1CN1CCOCC1	19.7%	8.21%	19%	4.74%	39%	4.2%	27%	89%	6.8%	3.5%	
COc1cc(OC)c(C(=O)c2ccccc2Br)c(O)c1CN1CCCC1	inactive	inactive	19%	inactive	84%	inactive	99%	100%	inactive	inactive	
COc1cc(OC)c(C(=O)c2ccccc2F)c(O)c1CN1CCCCC1	73.3%	34.6%	18%	23%	31%	16.9%	0%	84%	28.9%	13.7%	
COc1cc(OC)c(C(=O)c2cccc(F)c2)c(O)c1CN1CCCC1	7.29%	4.78%	34%	2.11%	34%	4.51%	1%	93%	3.78%	0.92%	
COc1cc(O)c(C(=O)c2cccc(Cl)c2)c(OC)c1	16.4%	7.6%	31%	4.2%	49%	3.9%	0%	78%	6.52%	3.21%	
COc1cc(OC)c(C(=O)c2ccccc2F)c(O)c1CN1CCCC1	24.8%	11.9%	15%	6.45%	27%	4.24%	10%	87%	9.5%	3.6%	
COc1cc(O)c(C(=O)c2cccc(F)c2)c(OC)c1	inactive	inactive	38%	inactive	24%	inactive	0%	81%	inactive	inactive	
COc1cc(OC)c(C(=O)c2cccc(F)c2)c(O)c1CN1CCCCC1	24.7%	13.7%	30%	9.25%	27%	5.98%	0%	87%	11.8%	4.2%	
COc1cc(O)c(C(=O)c2ccccc2Br)c(OC)c1	inactive	inactive	7%	inactive	43%	inactive	11%	72%	inactive	inactive	
C[C@@H]1C[C@H]2[C@@H]3CCC4=CC(=O)C=C[C@]4(C)[C@@]3(F)[C@@H](O)C[C@]2(C)[C@@]1(O)C(=O)CO [DEXAMETHASONE]											73%
COc1cc(O)c(C(=O)c2ccccc2F)c(OC)c1	32.4%	18.9%	11%	13.6%	53%	12.5%	47%	71%	16.8%	8.2%	
O=C(O)c1cc(O)c(O)c(O)c1		46.9%		19.4%		22.7%			38.4%	18.2%	
COc1cc(OC)c(C(=O)c2cccc(Cl)c2)c(O)c1CN1CCOCC1	33.4%	15.9%	42%	9.45%	39%	6.44%	1%	83%	14.6%	5.52%	
COc1cc(OC)c(C(=O)c2ccccc2Br)c(O)c1CN1CCCCC1	64.4%	32.5%	22%	17.7%	61%	14.2%	78%	98%	25.4%	10.8%	
COc1cc(OC)c(C(=O)c2cccc(Cl)c2)c(O)c1CN1CCCCC1	45.3%	22.8%	33%	14.8%	31%	11.4%	11%	83%	20.9%	9.2%	
COc1cc(OC)c(C(=O)c2cccc(F)c2)c(O)c1CN1CCN(C)CC1	40.4%	22.6%	47%	18.5%	22%	15.8%	54%	97%	19.4%	9.5%	
COc1cc(OC)c(C(=O)c2cccc(Cl)c2)c(O)c1CN1CCCC1	5.13%	2.11%	41%	1.82%	53%	1.6%	37%	81%	2.1%	0.5%	
COc1cc(OC)c(C(=O)c2ccccc2Br)c(O)c1CN1CCN(C)CC1	13.5%	7.59%	9%	4.5%	23%	3.95%	20%	81%	6.8%	3.2%	
COc1cc(OC)c(C(=O)c2cccc(F)c2)c(O)c1CN1CCOCC1	inactive	inactive	35%	inactive	42%	inactive	21%	86%	inactive	inactive	
COc1cc(OC)c(C(=O)c2ccccc2Br)c(O)c1CN1CCOCC1	6.23%	2.95%	19%	1.9%	66%	1.2%	65%	97%	2.11%	0.8%	
COc1cc(OC)c(C(=O)c2cccc(Cl)c2)c(O)c1CN1CCN(C)CC1	inactive	inactive	54%	inactive	77%	inactive	100%	100%	inactive	inactive	
COc1cc(OC)c(C(=O)c2ccccc2F)c(O)c1CN1CCN(C)CC1	17.5%	6.2%	21%	4%	40%	3.95%	19%	83%	5.4%	3.3%	
